Data: ChEMBL document CHEMBL2311373, “Monocyclic β-lactams as antibacterial agents: facing antioxidant activity of N-methylthio-azetidinones” (2013)
Values after ≈ are worked out from the molar mass of the structure shown. Active and inactive are the calls of the source. The calls are words filed in the database; no cut-off is given here.

Assays:
[1] = test system: Radical scavenging activity; experiment: Antioxidant activity assessed as trolox equivalent of DPPH radical scavenging activity by spectroscopic analysis; format: functional
[2] = Antioxidant activity assessed as trolox equivalent of ABTS radical scavenging activity at pH 7.4 after 6 mins by TEAC assay; format: functional
In short: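 ABTS radical cation preformed with K₂S₂O₈ in PBS, pH 7.4. Diluted radical solution mixed with sample dissolved in DMSO; absorbance at 734 nm read exactly 6 min later at 30.0 °C. A DMSO blank was run, and the Trolox standard was treated the same way and checked before each series. Activity is given as a ratio to Trolox with its standard error.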

[3] = Antioxidant activity assessed as Fe (II) equivalent of (TPTZ)2Fe3+ reducing activity after 4 mins by FRAP assay; format: functional
In short: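 FRAP reagent made from TPTZ and FeCl₃ in aqueous acetate buffer. Reagent and diluted sample mixed in a cuvette; absorbance of the blue Fe²⁺ complex at 593 nm read exactly 4 min later at 25.0 °C. Four or five sample concentrations tested. Slope of absorbance vs concentration divided by the FeSO₄ standard slope gives activity in mmol equiv Fe²⁺.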

[4] = Antioxidant activity assessed as resorcinol equivalent of peroxy radical scavenging activity at pH 2.2 by BR assay; format: functional
In short: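 Briggs-Rauscher oscillating reaction thermostated at 25.0 °C. The resorcinol standard line was checked before each series. Relative antioxidant activity is taken from the sample and resorcinol concentrations that give the same effect.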

[5] = test system: Staphylococcus aureus; experiment: Antibacterial activity against methicillin-resistant Staphylococcus aureus clinical isolates from cystic fibrosis patients assessed as growth inhibition by CLSI broth microdilution method
[6] = test system: Radical scavenging activity; experiment: Antioxidant activity assessed as trolox equivalent of DPPH radical scavenging activity after 15 mins by spectroscopic analysis; format: functional
In short: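 Absorbance at 515 nm of methanolic DPPH radical read before (A₀) and 15 min after (Af) adding sample. Inhibition % = (1 − Af/A₀) × 100. Plots of % inhibition vs concentration were fitted with lines through the origin and compared with the Trolox standard.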

[7] = Antioxidant activity of the compound by voltammetric analysis; format: functional

Row | Molecule | Activity [1] [µM] | Activity [2] | Activity [3] | Activity [4] | MIC50 [5] [mg/L] | MIC90 [5] [mg/L] | Activity [6] | MIC [5] [mg/L] | Activity [7]
1 | O=C1O[C@H]([C@@H](O)CO)C(O)=C1O | 1100 |  |  |  |  |  |  |  | 
2 | CSN1C(=O)[C@H]([C@@H](C)O)[C@H]1SC(C)=O |  | inactive | inactive | inactive | 64 (≈ 272 µM) | 128 (≈ 544 µM) | inactive |  | 
3 | CCOCOc1c(OC)cc(C(=O)O[C@H](C)[C@H]2C(=O)N(SC)[C@@H]2OC(C)=O)cc1OC |  | inactive | inactive | 0.7 µM |  |  | inactive |  | 
4 | CSN1C(=O)C[C@@H]1OC(C)=O |  | inactive | inactive | inactive | 32 (≈ 183 µM) | 64 (≈ 365 µM) | inactive | 32 (≈ 183 µM) | 
5 | COc1cc(C(=O)O[C@H](C)[C@H]2C(=O)N(SC)[C@@H]2OC(C)=O)cc(OC)c1O |  | 0.037 mmol | 0.19 mmol | 1.8 µM | 64 (≈ 160 µM) | 128 (≈ 320 µM) | 0.0091 mmol |  | 
6 | CC(=O)SC1CC(=O)N1 (stereo not drawn) |  | inactive | inactive | inactive | 32 (≈ 220 µM) | 64 (≈ 441 µM) | inactive |  | inactive
7 | CSN1C(=O)[C@H]([C@@H](C)OC(=O)c2ccc(O)c(O)c2)[C@H]1OC(C)=O |  | 1.23 mmol | 1.91 mmol | 0.38 µM | 128 (≈ 360 µM) | > 128 | 1.96 mmol |  | 
8 | CC(O[Si](C)(C)C(C)(C)C)[C@H]1C(=O)N/C1=C\C(=O)Sc1ccccc1 (stereo partly drawn) |  |  |  |  |  |  |  |  | inactive
9 | CO/N=C(\C(=O)N[C@@H]1C(=O)N2C(C(=O)O)=C(CSc3nc(=O)c(O)nn3C)CS[C@H]12)c1csc(N)n1 [CEFTRIAXONE] |  |  |  |  | 8 (≈ 14.4 µM) | > 128 |  |  | 
10 | CSN1C(=O)CC1SC(C)=O (stereo not drawn) |  | inactive | inactive | inactive | 16 (≈ 83.6 µM) | 32 (≈ 167 µM) | inactive | 16 (≈ 83.6 µM) | 
11 | CSN1C(=O)[C@H]([C@@H](C)OC(=O)/C=C/c2ccc(O)c(O)c2)[C@H]1OC(C)=O |  | 0.98 mmol | 1.98 mmol | 1.95 µM | 64 (≈ 168 µM) | 64 (≈ 168 µM) | 1.23 mmol |  | 
12 | VITAMIN E | 500 |  |  |  |  |  |  |  | 
13 | CSN1CCC1=O |  |  |  |  |  |  |  |  | inactive
14 | CO/N=C(\C(=O)N[C@@H]1C(=O)N2C(C(=O)O)=C(COC(C)=O)CS[C@H]12)c1csc(N)n1 [CEFOTAXIME] |  |  |  |  | 128 (≈ 281 µM) | > 128 |  |  | 
15 | CSN1C(=O)[C@H]([C@@H](C)O)[C@H]1OC(C)=O |  | inactive | inactive | inactive | 64 (≈ 292 µM) | > 128 | inactive |  | 
